One may read the MIC as the lowest concentration found to suppress growth. Read a high MIC as a need for much substance.

Common to all, as to type: functional
One assay relates to Staphylococcus aureus. Kind of assay: Antibacterial activity against Staphylococcus aureus MTCC 96 by broth microdilution method. The gist of the method:
(§1)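 Serial dilutions in Mueller Hinton broth, drugs diluted in DMSO from a 2000 µg/ml stock, inoculum adjusted by turbidity to 10⁸ CFU/ml, ampicillin as reference. Primary screen at 500, 250 and 125 µg/ml; actives retested at 100 down to 1.5625 µg/ml. Incubated overnight at 37 °C.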
In general terms: Dilution methods test growth across graded concentrations, often in twofold steps.

The subject of another assay is Streptococcus pyogenes. Put plainly: Antibacterial activity against Streptococcus pyogenes MTCC 442 by broth microdilution method. The gist of the method: as §1
The subject of the next assay is Escherichia coli. Put plainly: Antibacterial activity against Escherichia coli MTCC 443 by broth microdilution method. Summed up: as §1
In a further assay the test system is Pseudomonas aeruginosa. Put plainly: Antibacterial activity against Pseudomonas aeruginosa MTCC 2488 by broth microdilution method. Summed up:
as §1

The next assay concerns Aspergillus clavatus. Put plainly: Antifungal activity against Aspergillus clavatus MTCC 1323 by broth microdilution method.
Assay [1] deals with Mycobacterium tuberculosis. Kind of assay: Antimycobacterial activity against Mycobacterium tuberculosis H37Rv at MIC concentration after up to 28 days.
Another assay deals with Candida albicans. Kind of assay: Antifungal activity against Candida albicans MTCC 227 by broth microdilution method.
Assay [2] has as its system Mycobacterium tuberculosis. Put plainly: Antimycobacterial activity against Mycobacterium tuberculosis H37Rv after up to 28 days. To be noted: 672 h. Summed up:
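Lowenstein-Jensen agar dilution against M. tuberculosis H37Rv. Compounds were made up as 2000 µg/ml DMSO stocks and added to liquid L.J. medium at primary levels of 1000, 500 and 250 µg/ml and secondary levels of 200–3.25 µg/ml. The medium was inspissated, held 24 h at 37 °C, then streaked with bacilli from saline suspension. Growth was read at 12, 22 and 28 days against drug-free controls. MIC was the lowest concentration giving no colonies or fewer than 20.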

The subject of another assay is Aspergillus niger. Kind of assay: Antifungal activity against Aspergillus niger MTCC 282 by broth microdilution method.

Values after ≈ are worked out from the molar mass of the structure shown.

As to `CC1(C)S[C@@H]2[C@H](NC(=O)[C@H](N)c3ccccc3)C(=O)N2[C@H]1C(=O)O` [AMPICILLIN], the MIC against Staphylococcus aureus amounted to 250 µg/mL (≈ 715 µM); against Streptococcus pyogenes it was 100 µg/mL (≈ 286 µM); against Escherichia coli it was 100 µg/mL (≈ 286 µM); in the assay on Pseudomonas aeruginosa, 100 µg/mL (≈ 286 µM).

For the molecule `NNc1nc2c(Cl)cccc2s1`, the MIC against Staphylococcus aureus came out at 500 µg/mL (≈ 2500 µM); with Streptococcus pyogenes it was 500 µg/mL (≈ 2500 µM); against Aspergillus clavatus, 500 µg/mL (≈ 2500 µM); with Candida albicans it was 1000 µg/mL (≈ 5010 µM); in [2] it was 100 µg/mL (≈ 501 µM); against Escherichia coli it was 250 µg/mL (≈ 1250 µM). For the same molecule, the MIC amounted to 250 µg/mL (≈ 1250 µM) in the assay on Pseudomonas aeruginosa and 500 µg/mL (≈ 2500 µM) against Aspergillus niger. Moreover, in [1], the “inhibition (INH)” value is reported as 99%.

For `NNc1nc2ccc(Cl)cc2s1`, the MIC against Staphylococcus aureus was 500 µg/mL (≈ 2500 µM); with Streptococcus pyogenes, 500 µg/mL (≈ 2500 µM); in the assay with Aspergillus clavatus, 250 µg/mL (≈ 1250 µM); in the assay on Candida albicans it was 250 µg/mL (≈ 1250 µM); in assay [2], 200 µg/mL (≈ 1000 µM); with Escherichia coli, 100 µg/mL (≈ 501 µM). For the same molecule, the MIC came to 125 µg/mL (≈ 626 µM) against Pseudomonas aeruginosa and 200 µg/mL (≈ 1000 µM) in the assay on Aspergillus niger. Besides, in [1], the “inhibition (INH)” value is listed as 99%.

On to `COc1ccc2nc(NN)sc2c1`, for which the MIC in the assay with Staphylococcus aureus was 200 µg/mL (≈ 1020 µM); in the assay on Streptococcus pyogenes, 250 µg/mL (≈ 1280 µM); in the assay on Aspergillus clavatus, 250 µg/mL (≈ 1280 µM); against Candida albicans, 500 µg/mL (≈ 2560 µM); in assay [2], 50 µg/mL (≈ 256 µM); in the assay with Escherichia coli, 62.5 µg/mL (≈ 320 µM). In addition, the MIC in the assay with Pseudomonas aeruginosa was found to be 125 µg/mL (≈ 640 µM); in the assay with Aspergillus niger, 500 µg/mL (≈ 2560 µM). In assay [1], the “inhibition (INH)” value was found to be 99%.

For the molecule `NNc1nc2cc(Cl)c(Cl)cc2s1`, the MIC turned out to be 250 µg/mL (≈ 1070 µM) against Staphylococcus aureus; 500 µg/mL (≈ 2140 µM) against Streptococcus pyogenes; 1000 µg/mL (≈ 4270 µM) in the assay on Aspergillus clavatus; 500 µg/mL (≈ 2140 µM) with Candida albicans; 250 µg/mL (≈ 1070 µM) in assay [2]; 100 µg/mL (≈ 427 µM) against Escherichia coli. The results for the MIC against Pseudomonas aeruginosa and in the assay on Aspergillus niger were 125 µg/mL (≈ 534 µM) and 500 µg/mL (≈ 2140 µM), respectively. For the same molecule, in assay [1], the “inhibition (INH)” value is 99%.

For `NNc1nc2c([N+](=O)[O-])cccc2s1`, the MIC was determined as 500 µg/mL (≈ 2380 µM) against Staphylococcus aureus; 250 µg/mL (≈ 1190 µM) in the assay with Streptococcus pyogenes; 200 µg/mL (≈ 951 µM) against Aspergillus clavatus; 200 µg/mL (≈ 951 µM) in the assay on Candida albicans; 500 µg/mL (≈ 2380 µM) in assay [2]; 500 µg/mL (≈ 2380 µM) in the assay with Escherichia coli. The MIC in the assay with Pseudomonas aeruginosa and in the assay with Aspergillus niger was 250 µg/mL (≈ 1190 µM) throughout. For the same molecule, the “inhibition (INH)” value in assay [1] is given as 98%.

In the case of `Cc1ccc(-c2nnc(-c3cccnc3)n2Nc2nc3c([N+](=O)[O-])cccc3s2)cc1`, the MIC against Staphylococcus aureus came out at 500 µg/mL (≈ 1160 µM); with Streptococcus pyogenes it was 250 µg/mL (≈ 582 µM); with Aspergillus clavatus it was 500 µg/mL (≈ 1160 µM); in the assay with Candida albicans, 1000 µg/mL (≈ 2330 µM); in assay [2], 50 µg/mL (≈ 116 µM); with Escherichia coli, 12.5 µg/mL (≈ 29.1 µM). Besides, the MIC with Pseudomonas aeruginosa is 25 µg/mL (≈ 58.2 µM); in the assay on Aspergillus niger, 500 µg/mL (≈ 1160 µM). In addition, in assay [1], the “inhibition (INH)” value turned out to be 99%.

Consider `COC1=CC(=O)C[C@@H](C)[C@]12Oc1c(Cl)c(OC)cc(OC)c1C2=O` [GRISEOFULVIN], for which the minimum inhibitory concentration (MIC) is 100 µg/mL (≈ 283 µM) in the assay on Aspergillus clavatus, 500 µg/mL (≈ 1420 µM) in the assay on Candida albicans and 100 µg/mL (≈ 283 µM) against Aspergillus niger.

As to `Cc1cccc2sc(NN)nc12`, the MIC with Staphylococcus aureus was determined as 500 µg/mL (≈ 2790 µM); in the assay with Streptococcus pyogenes, 500 µg/mL (≈ 2790 µM); in the assay on Aspergillus clavatus, 200 µg/mL (≈ 1120 µM); in the assay on Candida albicans, 500 µg/mL (≈ 2790 µM); in assay [2], 500 µg/mL (≈ 2790 µM); against Escherichia coli, 250 µg/mL (≈ 1390 µM). The MIC in the assay with Pseudomonas aeruginosa and with Aspergillus niger was 250 µg/mL (≈ 1390 µM) throughout. Moreover, the “inhibition (INH)” value in assay [1] came out at 98%.

Turning to `NNc1nc2ccc([N+](=O)[O-])cc2s1`, the MIC against Staphylococcus aureus was 500 µg/mL (≈ 2380 µM); against Streptococcus pyogenes, 500 µg/mL (≈ 2380 µM); against Aspergillus clavatus, 1000 µg/mL (≈ 4760 µM); in the assay on Candida albicans, 500 µg/mL (≈ 2380 µM); in [2], 250 µg/mL (≈ 1190 µM); against Escherichia coli, 250 µg/mL (≈ 1190 µM). The MIC is 250 µg/mL (≈ 1190 µM) in the assay with Pseudomonas aeruginosa and 500 µg/mL (≈ 2380 µM) in the assay with Aspergillus niger. Further, in assay [1], the “inhibition (INH)” value came out at 99%.

In the case of `Cc1ccc(-c2nnc(-c3cccnc3)n2Nc2nc3cc(Cl)c(Cl)cc3s2)cc1`, the minimum inhibitory concentration (MIC) against Staphylococcus aureus is 250 µg/mL (≈ 551 µM); in the assay with Streptococcus pyogenes, 500 µg/mL (≈ 1100 µM); against Aspergillus clavatus it was 250 µg/mL (≈ 551 µM); in the assay with Candida albicans, 200 µg/mL (≈ 441 µM); in assay [2], 100 µg/mL (≈ 221 µM); against Escherichia coli it was 100 µg/mL (≈ 221 µM). Moreover, the MIC in the assay with Pseudomonas aeruginosa and in the assay with Aspergillus niger was 500 µg/mL (≈ 1100 µM) throughout. Besides, the “inhibition (INH)” value in [1] was 99%.

Regarding `Cc1ccc2nc(NN)sc2c1`, the MIC in the assay with Staphylococcus aureus was 250 µg/mL (≈ 1390 µM); with Streptococcus pyogenes, 250 µg/mL (≈ 1390 µM); against Aspergillus clavatus, over 1000 µg/mL; with Candida albicans, 250 µg/mL (≈ 1390 µM); in [2], 1000 µg/mL (≈ 5580 µM); in the assay with Escherichia coli, 100 µg/mL (≈ 558 µM). Further, the MIC with Pseudomonas aeruginosa stood at 500 µg/mL (≈ 2790 µM); in the assay on Aspergillus niger, 1000 µg/mL (≈ 5580 µM). For the same molecule, the “inhibition (INH)” value in [1] is 98%.
